# Source: ChEMBL document CHEMBL4616716, “ONO-8430506: A Novel Autotaxin Inhibitor That Enhances the Antitumor Effect of Paclitaxel in a Breast Cancer Model” (ACS Med Chem Lett, 2020)
# What was measured:
# Autotaxin [1] = target: T1, Autotaxin (Homo sapiens, UniProt Q13822); assay: Inhibition of recombinant human ATX assessed as reduction in choline release using LPC(16:0) as substrate incubated for 15 hrs
# Summary of the method: (§1)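 Recombinant human ATX with 16:0 LPC as substrate. Single-point inhibition was tested at 30 μM, and IC50 values were determined.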
# [2] = Octanol/phosphate buffer partition coefficient, LogD of compound at pH 7.4 mixed for 1 hr using benchtop-rotator followed by further incubation for 1 hr by ESI-LC-MS/MS analysis; assay type: physicochemical
# Autotaxin [3] = target: T1, Autotaxin; assay: Inhibition of LysoPLD activity of ATX in human plasma assessed as reduction in choline release using LPC(16:0) as substrate incubated for 15 hrs; assay type: cell-free
# Summary of the method: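 LysoPLD activity in human plasma with 16:0 LPC as substrate; IC50 determined.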
# [4] = Protein binding in human plasma measured after 4 hrs by LC-MS/MS analysis; assay type: ADME, cell-free; conditions: read-out: PPB (converted)
# [5] = Metabolic stability in rat hepatocytes assessed as parent compound remaining at 1 uM measured after 2 hrs by LC-MS/MS analysis; assay type: ADME, cell-based, Hepatocyte; conditions: read-out: Stability
# Summary of the method: (§2)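 Human and rat hepatocyte incubation; percent parent remaining after 2 h.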
# [6] = Oral bioavailability in Sprague-Dawley rat at 3 mg/kg by LC-MS/MS analysis; assay type: ADME, organism-based; conditions: in vivo
# Summary of the method: (§3)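 Single-dose rat PK, 1 mg/kg iv and 3 mg/kg po, n = 3. Plasma clearance was taken from the iv dose. Bioavailability was calculated from the iv and oral doses.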
# [7] = Metabolic stability in human hepatocytes assessed as parent compound remaining at 1 uM measured after 2 hrs by LC-MS/MS analysis; assay type: ADME, cell-based, Hepatocyte; conditions: read-out: Stability; summary of the method: as §2
# [8] = Plasma clearance in Sprague-Dawley rat at 1 mg/kg, iv by LC-MS/MS analysis; assay type: ADME, organism-based; summary of the method: as §3
# Autotaxin [9] = target: T1, Autotaxin; assay: Inhibition of recombinant human ATX assessed as reduction in choline release at 30 uM using LPC(16:0) as substrate incubated for 15 hrs relative to control; summary of the method: as §1
# [10] = AUC in Sprague-Dawley rat at 0.5 mg/kg, po administered as single cassette dosing by LC-MS/MS analysis; assay type: ADME, organism-based; conditions: in vivo
# Summary of the method: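 Rat cassette dosing, 0.5 mg/kg oral; plasma AUC reported.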
# [11] = Protein binding in rat plasma measured after 4 hrs by LC-MS/MS analysis; assay type: ADME, cell-free; conditions: read-out: PPB (converted)
Compound,IC50 (Autotaxin [1]),logD at 1 h [2],fraction unbound at 4 h [4],also measured
O=C(O)CCCCCC(=O)N1CCc2c(n(Cc3ccccc3)c3ncccc23)C1,250 nM,–,–,–
O=C(C[C@H]1CC[C@@H](C(=O)O)CC1)N1CCc2c(n(Cc3ccc(F)cc3F)c3ncccc23)C1,19 nM,1.36,0.006,IC50 (Autotaxin [3]): 16 nM
O=C(O)CCCCC(=O)N1CCc2c(n(Cc3cccc(F)c3)c3ncccc23)C1,50 nM,0.51,–,"remaining at 2 h, 1 µM [5]: 10%; bioavailability [6]: 30%; remaining at 2 h, 1 µM [7]: 29%; clearance [8]: 7.5 mL/min/kg"
CC(=O)N1CCc2c(n(Cc3ccccc3)c3ncccc23)C1,–,–,–,inhibition (Autotaxin [9]): 51.6%
O=C(O)c1ccc(CC(=O)N2CCc3c(n(Cc4cccc(F)c4)c4ncccc34)C2)cc1,28 nM,0.67,0.01,–
O=C(O)CCC(=O)N1CCc2c(n(Cc3ccccc3)c3ncccc23)C1,5400 nM,–,–,–
O=C(CC12CCC(C(=O)O)(CC1)CC2)N1CCc2c(n(Cc3ccc(F)cc3F)c3ncccc23)C1,9 nM,–,0.009,IC50 (Autotaxin [3]): 8.1 nM; AUC [10]: 472 ng·h/mL; fraction unbound at 4 h [11]: 0.043
O=C(O)CCCCC(=O)N1CCc2c(n(Cc3ccccc3)c3ncccc23)C1,240 nM,–,–,–
CC(C)(CCC(=O)N1CCc2c(n(Cc3cccc(F)c3)c3ncccc23)C1)CC(=O)O,24 nM,–,–,–
